Measurements published in ChEMBL document CHEMBL4425132, “Antibacterial and Solubility Optimization of Thiomuracin A” (J Med Chem, 2016).
≈ marks a conversion by molar mass, not a printed value.

How the values were obtained:
[1] = system: Clostridioides difficile; assay: Antimicrobial activity against Clostridium difficile ATCC 43255 infected in golden Syrian hamster assessed as animal survival at 20 mg/kg, po for 5 days dosed starting 24 hrs after infection measured for 16 days; type: functional; details: ATCC 43255, po
Procedure, shortened: (§1)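 Hamsters given a single subcutaneous clindamycin injection (10 mg/kg) on day -1. About 24 h later they were infected by oral gavage with ~7.5 x10^6 CFU/hamster. Inoculum was prepared from overnight plates resuspended in reinforced clostridial medium + 1% oxyrase. Oral dosing once daily for up to 5 days, 8 animals per dose. Animals observed twice daily for mortality, diarrhea and morbidity. Vehicle-only control group.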

[2] = system: Staphylococcus aureus; assay: Antimicrobial activity against Staphylococcus aureus ATCC 49951 infected in CD1 mouse systemic infection model dosed intravenously 1 and 5 hrs after inoculation; type: functional; details: for ED50: ATCC 49951, iv
[3] = system: Enterococcus faecalis; assay: Antimicrobial activity against Enterococcus faecalis NB04025 infected in CD1 mouse systemic infection model dosed intravenously once immediately following bacterial inoculation; type: functional; details: for ED50: NB04025, iv
[4] = system: Streptococcus pyogenes; assay: Antimicrobial activity against Streptococcus pyogenes ATCC BAA-595 by broth microdilution method; type: functional
Procedure, shortened: (§2)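 MICs determined by CLSI broth microdilution. Broth microdilution was used for every species tested, including the anaerobe C. difficile.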

[5] = system: Enterococcus faecium; assay: Antimicrobial activity against Enterococcus faecium 7130724 by broth microdilution method; type: functional; procedure, shortened: as §2
[6] = system: Staphylococcus aureus; assay: Antimicrobial activity against methicillin-resistant Staphylococcus aureus by broth microdilution method; type: functional
Procedure, shortened: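 Broth microdilution MIC following CLSI methods, with broth microdilution used for all species.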

[7] = Aqueous solubility of the compound at 20 mg/ml after 24 hrs RP-HPLC based shake flask method; type: physicochemical; details: aqueous medium
Procedure, shortened: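 Compound samples examined for dissolution. Clear solutions were reported as >starting concentration, with pH recorded. Samples with visible particles were filtered through 0.22 µ PVDF membranes, pH recorded, and dissolved drug quantified by RP-HPLC.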

[8] = system: Enterococcus faecalis; assay: Antimicrobial activity against Enterococcus faecalis ATCC 29212 by broth microdilution method; type: functional; procedure, shortened: as §2
[9] = system: Clostridioides difficile; assay: Antimicrobial activity against Clostridium difficile ATCC 43255 by broth microdilution method; type: functional; procedure, shortened: as §2
[10] = system: Clostridioides difficile; assay: Antimicrobial activity against Clostridium difficile ATCC 43255 infected in golden Syrian hamster assessed as animal survival at 5 mg/kg, po for 5 days dosed starting 24 hrs after infection measured for 16 days; type: functional; details: ATCC 43255, po; procedure, shortened: as §1
[11] = system: Clostridioides difficile; assay: Antimicrobial activity against Clostridium difficile ATCC 43255 infected in golden Syrian hamster assessed as animal survival at 25 mg/kg, po for 5 days dosed starting 24 hrs after infection measured for 16 days; type: functional; details: ATCC 43255, po; procedure, shortened: as §1
[12] = system: Clostridioides difficile; assay: Antimicrobial activity against Clostridium difficile ATCC 43255 infected in golden Syrian hamster assessed as animal survival at 10 mg/kg, po for 5 days dosed starting 24 hrs after infection measured for 16 days; type: functional; details: ATCC 43255, po; procedure, shortened: as §1
[13] = Half life in Sprague-Dawley rat at 1 mg/kg, iv by LC-MS/MS method; type: ADME, organism-based; details: in vivo
Procedure, shortened: (§3)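 Rats fasted overnight before dosing and for 8 hr after. Blood collected into K2-EDTA tubes and centrifuged to plasma. Plasma protein-precipitated with acetonitrile containing glyburide internal standard. Analysis by LC-MS/MS on reversed-phase C18 columns with a 5% to 95% acetonitrile gradient over ~3.5 min (0.1% formic acid in both phases).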

[14] = Clearance in Sprague-Dawley rat at 1 mg/kg, iv by LC-MS/MS method; type: ADME, organism-based; details: in vivo; procedure, shortened: as §3
[15] = Volume of distribution at steady state in Sprague-Dawley rat at 1 mg/kg, iv by LC-MS/MS method; type: ADME, organism-based; details: in vivo, read-out: Vdss; procedure, shortened: as §3
[16] = AUC in Sprague-Dawley rat at 1 mg/kg, iv by LC-MS/MS method; type: ADME, organism-based; details: in vivo; procedure, shortened: as §3
[17] = system: Staphylococcus aureus; assay: Antimicrobial activity against Staphylococcus aureus ATCC 49951; type: functional
Procedure, shortened: (§4)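 MIC by CLSI broth microdilution against the strains used in the mouse infection model.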

[18] = system: Enterococcus faecalis; assay: Antimicrobial activity against Enterococcus faecalis NB04025; type: functional; procedure, shortened: as §4

CN[C@H](CC(C)C)C(=O)N[C@H]1C(=O)N[C@@H](CC(N)=O)C(=O)N[C@H]2C(=O)N[C@H]3C(=O)N[C@H](C(=O)N[C@H](C(=O)O)c4cc(O)cc(O)c4-c4cc3ccc4O)[C@H](O)c3ccc(c(Cl)c3)Oc3cc2cc(c3O[C@@H]2O[C@H](CO)[C@@H](O)[C@H](O)[C@H]2O[C@H]2C[C@](C)(N)[C@H](O)[C@H](C)O2)Oc2ccc(cc2Cl)[C@H]1O [VANCOMYCIN]
survival at 20 mg/kg [1]: 38%
ED50 [2]: 1.1 mg/kg
ED50 [3]: 7.74 mg/kg

Cc1sc2nc1C(=O)N[C@@H]([C@H](O)c1ccccc1)c1nc(cs1)C(=O)N[C@@H](Cc1ccc(O)cc1)C(=O)NCC(=O)N1C[C@H](O)[C@H](C)[C@H]1c1nc(cs1)-c1nc(cs1)-c1nc(-c3nc(NC(=O)O[C@H]4CC[C@H](C(=O)O)CC4)cs3)ccc1-c1nc(cs1)C(=O)N[C@H]2CC(N)=O
MIC [4]: 0.125 µg/mL (≈ 0.0893 µM)
MIC [5]: 0.125 µg/mL (≈ 0.0893 µM)
MIC [6]: 0.25 µg/mL (≈ 0.179 µM)
solubility thermodynamic at 24 h [7]: 6 µg/mL (≈ 4.29 µM)
MIC [8]: 0.125 µg/mL (≈ 0.0893 µM)
MIC [9]: 0.03 µg/mL (≈ 0.0214 µM)

CCCCCCCCCC(=O)N[C@@H](Cc1c[nH]c2ccccc12)C(=O)N[C@H](CC(N)=O)C(=O)N[C@@H](CC(=O)O)C(=O)N[C@@H]1C(=O)NCC(=O)N[C@@H](CCCN)C(=O)N[C@@H](CC(=O)O)C(=O)N[C@H](C)C(=O)N[C@@H](CC(=O)O)C(=O)NCC(=O)N[C@H](CO)C(=O)N[C@@H]([C@H](C)CC(=O)O)C(=O)N[C@@H](CC(=O)c2ccccc2N)C(=O)O[C@@H]1C
ED50 [2]: 0.21 mg/kg
ED50 [3]: 2.6 mg/kg

COCc1sc2nc1C(=O)NCC(=O)N[C@@H]([C@@H](O)c1ccccc1)c1nc(cs1)-c1nc(cs1)-c1nc(-c3nc(N(CCCCC(=O)O)C(=O)O[C@H]4CC[C@H](C(=O)O)CC4)cs3)ccc1-c1nc(cs1)C(=O)N[C@@H](CC(N)=O)C1=NC(C)=C(S1)C(=O)N[C@H]2C(C)C
survival at 5 mg/kg [10]: 71 to 75%

Cc1sc2nc1C(=O)N[C@@H]([C@H](O)c1ccccc1)c1nc(cs1)C(=O)N[C@@H](Cc1ccc(O)cc1)C(=O)NCC(=O)N1C[C@H](O)[C@H](C)[C@H]1c1nc(cs1)-c1nc(cs1)-c1nc(-c3nc(C(=O)O)cs3)ccc1-c1nc(cs1)C(=O)N[C@H]2CC(N)=O
survival at 25 mg/kg [11]: 75%
MIC [4]: 0.5 µg/mL (≈ 0.397 µM)
MIC [5]: 0.5 µg/mL (≈ 0.397 µM)
MIC [6]: 2 µg/mL (≈ 1.59 µM)
solubility thermodynamic at 24 h [7]: 1 µg/mL (≈ 0.795 µM)
MIC [8]: 0.5 µg/mL (≈ 0.397 µM)
MIC [9]: 0.125 µg/mL (≈ 0.0993 µM)

Cc1sc2nc1C(=O)N[C@@H]([C@H](O)c1ccccc1)c1nc(cs1)C(=O)N[C@@H](Cc1ccc(O)cc1)C(=O)NCC(=O)N1C[C@H](O)[C@H](C)[C@H]1c1nc(cs1)-c1nc(cs1)-c1nc(-c3nc(C(=O)NCCCCC(=O)O)cs3)ccc1-c1nc(cs1)C(=O)N[C@H]2CC(N)=O
survival at 25 mg/kg [11]: 13%
MIC [4]: 0.125 µg/mL (≈ 0.0921 µM)
MIC [5]: 0.125 µg/mL (≈ 0.0921 µM)
MIC [6]: 0.5 µg/mL (≈ 0.368 µM)
solubility thermodynamic at 24 h [7]: 730 µg/mL (≈ 538 µM)
MIC [8]: 0.125 µg/mL (≈ 0.0921 µM)
MIC [9]: 0.06 µg/mL (≈ 0.0442 µM)

Cc1sc2nc1C(=O)N[C@@H]([C@H](O)c1ccccc1)c1nc(cs1)C(=O)N[C@@H](Cc1ccc(O)cc1)C(=O)NCC(=O)N1C[C@H](O)[C@H](C)[C@H]1c1nc(cs1)-c1nc(cs1)-c1nc(-c3nc(N(CCCCC(=O)O)C(=O)O[C@H]4CC[C@H](C(=O)O)CC4)cs3)ccc1-c1nc(cs1)C(=O)N[C@H]2CC(N)=O
MIC [4]: 0.125 µg/mL (≈ 0.0833 µM)
survival at 10 mg/kg [12]: 63%
MIC [5]: 0.125 µg/mL (≈ 0.0833 µM)
MIC [6]: 0.25 µg/mL (≈ 0.167 µM)
solubility thermodynamic at 24 h [7]: 9700 µg/mL (≈ 6470 µM)
survival at 5 mg/kg [10]: 25%
MIC [8]: 0.25 µg/mL (≈ 0.167 µM)
MIC [9]: 0.06 µg/mL (≈ 0.04 µM)

Cc1sc2nc1C(=O)N[C@@H]([C@H](O)c1ccccc1)c1nc(cs1)C(=O)N[C@@H](Cc1ccc(O)cc1)C(=O)NCC(=O)N1C[C@H](O)[C@H](C)[C@H]1c1nc(cs1)-c1nc(cs1)-c1nc(-c3nc(C(=O)N[C@H]4CC[C@H](C(=O)O)CC4)cs3)ccc1-c1nc(cs1)C(=O)N[C@H]2CC(N)=O
MIC [4]: 0.25 µg/mL (≈ 0.181 µM)
half-life [13]: 1.8 h
survival at 10 mg/kg [12]: 0%
Activity [2]: Dose-dependent effect
ED50 [2]: 3.42 mg/kg
MIC [5]: 0.125 µg/mL (≈ 0.0903 µM)
MIC [6]: 0.25 µg/mL (≈ 0.181 µM)
solubility thermodynamic at 24 h [7]: 750 µg/mL (≈ 542 µM)
clearance [14]: 0.98 mL/min/kg
MIC [8]: 0.125 µg/mL (≈ 0.0903 µM)
Vd [15]: 0.032 L/kg
Activity [3]: Dose-dependent effect
ED50 [3]: 0.71 mg/kg
AUC [16]: 13.2 µM·h
MIC [9]: 0.03 µg/mL (≈ 0.0217 µM)

Cc1sc2nc1C(=O)N[C@@H]([C@H](O)c1ccccc1)c1nc(cs1)C(=O)N[C@@H](Cc1ccc(O)cc1)C(=O)NCC(=O)N1C[C@H](O)[C@H](C)[C@H]1c1nc(cs1)-c1nc(cs1)-c1nc(-c3nc(C(=O)N(CCCCC(=O)O)[C@H]4CC[C@H](C(=O)O)CC4)cs3)ccc1-c1nc(cs1)C(=O)N[C@H]2CC(N)=O
MIC [4]: 0.5 µg/mL (≈ 0.337 µM)
MIC [5]: 1 µg/mL (≈ 0.674 µM)
MIC [6]: 2 µg/mL (≈ 1.35 µM)
solubility thermodynamic at 24 h [7]: 3400 µg/mL (≈ 2290 µM)
MIC [8]: 1 µg/mL (≈ 0.674 µM)
MIC [9]: 0.125 µg/mL (≈ 0.0842 µM)

Cc1sc2nc1C(=O)N[C@@H]([C@H](O)c1ccccc1)c1nc(cs1)C(=O)N[C@@H](Cc1ccc(O)cc1)C(=O)NCC(=O)N1C[C@H](O)[C@H](C)[C@H]1c1nc(cs1)-c1nc(cs1)-c1nc(-c3nc(C(N)=O)cs3)ccc1-c1nc(cs1)C(=O)N[C@H]2CC(N)=O
survival at 25 mg/kg [11]: 0%
MIC [4]: 1 µg/mL (≈ 0.795 µM)
ED50 [2]: 8 mg/kg
MIC [5]: 0.5 µg/mL (≈ 0.398 µM)
MIC [6]: 0.25 µg/mL (≈ 0.199 µM)
MIC [17]: 1 µg/mL (≈ 0.795 µM)
MIC [8]: 0.25 µg/mL (≈ 0.199 µM)
ED50 [3]: 1.5 mg/kg
MIC [18]: 0.125 µg/mL (≈ 0.0994 µM)
MIC [9]: < 0.008 µg/mL
